# Most compounds without a hit are left out; they make up all but 3.4% or so of the library.
# TAAR1 agonist – human TAAR1 agonism | AID 624467 | CHO RD-HGA16 TAAR1, Fluo-8 calcium fluorescence; vehicle wells 0%, saturating PEA agonist 100% | hit rate 0.99% among 360,000 | activation, % at 3 µM;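 active means activation above the mean activation of all test compounds in the run plus 3 SD, cut at about 38% in these data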
#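 Test system: RD-HGA16 (CHO) cells co-expressing Gα16 and hTAAR1 / Benchmarks: DMSO vehicle as 0%, PEA at EC100 as 100% / Repeats: no replicates (n 1) / Measure: % activation from peak over basal fluorescence ratio, DMSO-to-PEA scaled / Timing: 17-24 h plating, Fluo-8 75 min 37 °C, 30 min RT / Technique: kinetic Fluo-8 calcium fluorescence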
# GPR7 antagonist – antagonists of human GPR7 (neuropeptides B/W receptor 1) | P48145 | GPR7-expressing cells, fluorescence antagonist assay | inhibition, % at 4.4 µM | hit rate 1.1% among 290,000; in the data active means inhibition above about 16%, passing the limit was not always enough;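 further: cells stimulated with the agonist NPW; 0% = agonist with vehicle and 100% = vehicle without agonist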
# TRPML3 ag – activates the human TRPML3 channel; Q8TDD5; HEK293 TRPML3-YFP, Fluo-8 calcium fluorescence; 100% = the carbachol control signal; activation, % at 3 µM; hit rate 0.29% among 220,000;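 active means activation above its plate's cutoff, the mean activation of the plate's test wells plus 3 SD, cut at about 12% in these data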;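 further: 0% = DMSO only wells and 100% = carbachol wells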
#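 system = HEK293 cells stably carrying human TRPML3-YFP | doses = one concentration, 3 µM nominal, 0.3% DMSO | timing = dye loading 1 h 37 °C then 30 min ambient, 125 s read | detection = Fluo-8 calcium dye fluorescence, ex 470-495, em 515-575 nm | benchmarks = high control carbachol 87 µM, low control DMSO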
# LANA-H2A inh – blocks KSHV LANA binding to histone H2A/H2B | cell-free LANA-H2A/H2B peptide, fluorescence polarization | inhibition, % (test concentration not listed) | hit rate 0.6% among 320,000 | AID 2629; in the data active means inhibition mostly above about 10%, no sharp cut-off; inactive means mostly below about 6.7%
# Target sequence (Q9QR71 whole entry, looked up): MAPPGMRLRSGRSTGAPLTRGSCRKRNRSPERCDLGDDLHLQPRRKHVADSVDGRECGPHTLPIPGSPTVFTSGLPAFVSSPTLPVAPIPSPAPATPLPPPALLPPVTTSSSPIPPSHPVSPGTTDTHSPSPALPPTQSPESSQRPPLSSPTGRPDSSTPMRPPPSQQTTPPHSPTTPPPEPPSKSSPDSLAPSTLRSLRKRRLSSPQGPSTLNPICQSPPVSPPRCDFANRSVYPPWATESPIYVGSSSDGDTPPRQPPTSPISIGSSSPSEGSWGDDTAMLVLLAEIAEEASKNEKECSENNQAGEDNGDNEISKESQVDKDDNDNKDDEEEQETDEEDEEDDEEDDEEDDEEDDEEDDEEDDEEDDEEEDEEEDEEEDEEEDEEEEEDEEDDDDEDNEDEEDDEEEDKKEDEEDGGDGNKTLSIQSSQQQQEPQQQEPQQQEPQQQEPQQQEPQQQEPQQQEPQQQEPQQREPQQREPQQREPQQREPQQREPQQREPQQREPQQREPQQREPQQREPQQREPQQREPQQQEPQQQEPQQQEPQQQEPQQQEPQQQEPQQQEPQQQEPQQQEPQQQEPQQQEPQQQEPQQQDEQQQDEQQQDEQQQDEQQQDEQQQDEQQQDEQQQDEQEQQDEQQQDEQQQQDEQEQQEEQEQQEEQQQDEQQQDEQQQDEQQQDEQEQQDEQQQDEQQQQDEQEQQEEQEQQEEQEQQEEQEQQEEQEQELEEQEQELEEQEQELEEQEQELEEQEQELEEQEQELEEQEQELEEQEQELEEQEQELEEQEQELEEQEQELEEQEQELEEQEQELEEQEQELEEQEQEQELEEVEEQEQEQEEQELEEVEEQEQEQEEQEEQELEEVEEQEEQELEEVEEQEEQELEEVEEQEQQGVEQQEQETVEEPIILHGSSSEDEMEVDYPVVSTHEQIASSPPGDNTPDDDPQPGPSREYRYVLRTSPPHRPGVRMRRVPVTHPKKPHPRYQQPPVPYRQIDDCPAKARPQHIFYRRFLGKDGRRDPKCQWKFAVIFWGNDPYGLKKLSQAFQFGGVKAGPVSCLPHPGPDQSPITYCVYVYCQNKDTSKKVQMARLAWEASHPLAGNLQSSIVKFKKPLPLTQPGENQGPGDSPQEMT
# zfTRPN1 agonist – agonists of zebrafish TRPN1 channel | HEK293 zebrafish TRPN1-YFP, Fluo-8 calcium fluorescence; 100% = response to 87 µM carbachol | hit rate 0.18% among 220,000 | activation, % at 3 µM;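 active means activation above its plate's cutoff, the mean activation of test wells on that plate plus 3 SD, cut at about 19% in these data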;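 further: 0% = DMSO alone and 100% = 87 µM carbachol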
#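 Material – zebrafish TRPN1-YFP in HEK293 cells · Doses – 3 µM single point · Schedule – dye 1 h 37 °C plus 30 min RT · Signal – Fluo-8 calcium fluorescence, excitation 470-495 nm, emission 515-575 nm · Read-out – % activation versus carbachol response · Control set – carbachol high, DMSO low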
# TAAR1 antag – antagonists of human TAAR1; CHO RD-HGA16 TAAR1, Fluo-8 calcium fluorescence, antagonist; inhibition, % at 3 µM; hit rate 1.5% among 360,000; AID 624466;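 active means inhibition above a per-plate cutoff, the mean inhibition of test compounds on that plate plus 3 SD, cut at about 49% in these data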;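 further: 0% = DMSO plus EC80 beta-PEA response and 100% = DMSO alone without agonist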
#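 test system = CHO RD-HGA16 cells bearing hTAAR1 | replication = singlicate | controls = DMSO-only wells and EC80 β-PEA-stimulated wells | reagent = EC80 β-phenethylamine stimulus | read-out basis = percent inhibition of PEA-evoked calcium signal, max/basal emission ratio | schedule = seeding 17-24 h prior, 75-min 37 °C, 30-min RT dye loading | signal = kinetic Fluo-8 calcium fluorescence measurement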
# GPR7 antag conf – confirmation of human GPR7 antagonists | inhibition, % at 4.4 µM | shares compounds with GPR7 antagonist | AID 1952 | GPR7-expressing cells, calcium fluorescence antagonist mode | hit rate 52% among 2,400; in the data active means inhibition above about 24%;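 further: stimulated with the GPR7 agonist NPW; 0% = agonist plus vehicle and 100% = vehicle alone without agonist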
# MCHR1 antag – antagonizes human MCHR1, a GPR7 antagonist counter-screen; shares compounds with GPR7 antagonist; MCHR1-expressing cells, fluorescence antagonist assay; inhibition, % at 4.4 µM; hit rate 62% among 2,400; AID 2148; in the data active means inhibition above about 22%;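 further: 0% = vehicle with agonist and 100% = vehicle without agonist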
# * = called active by the depositor; / = not tested or not shown; ! = not confirmed by another sample.
SMILES,TAAR1 agonist,GPR7 antagonist,TRPML3 ag,LANA-H2A inh,zfTRPN1 agonist,TAAR1 antag,GPR7 antag conf,MCHR1 antag
O=C(NCCc1ccccc1)C(=O)NCCC1CCCCN1S(=O)(=O)c1ccccc1 (stereo not given),19,/,/,-1,/,1,/,/
N#Cc1cc(-c2ccccc2)oc1NC(=O)c1ccco1,0,0,-1,-6,-1,15,/,/
Cc1ccc(Cl)cc1N1CCN(C(=O)c2ccc3c(c2)CCN3S(C)(=O)=O)CC1,4,29*,/,/,/,12,25*,17
CC(C)CCCN1C(Nc2ccccc2)=NC[C@@H]1Cc1ccccc1,/,36*,/,2,/,/,31*,24*
CC(=O)Oc1c(Br)cc(N(C(C)=O)S(=O)(=O)c2ccccc2)c2ccccc12,1,-14,/,1,/,9,/,/
CCN1CCN(S(=O)(=O)c2ccc(C)c([N+](=O)[O-])c2)CC1,1,15,0,0,1,-8,/,/
CCOC(=O)N/N=C/c1cn(CCCOc2ccccc2)c2ccccc12,3,27*,0,/,-1,-1,9,44*
Clc1ccc(Cc2ccc(Cl)nn2)c(Cl)c1,3,-6,-2,4,-3,-2,/,/
COC(=O)C1=C(C)N(Cc2ccccc2)C(=NCC(C)C)N[C@H]1c1ccccc1,/,47*,/,0,/,/,50*,40*
CC(C)c1ccc(NC(=O)C(c2ccc3c(c2)OCO3)N2CCCCC2)cc1 (stereo not given),6,24*,0,-2,0,-8,14,40*
Nc1ccc(-c2nc3cc(N)ccc3o2)cc1,0,-9,/,-1,/,-9,/,/
O=C(CN1C(=O)NC2(CCCC2)C1=O)Nc1ccc(Cl)cc1F,3,1,/,-3,/,-15,/,/
O=C(c1cnccn1)N(Cc1ccco1)C1(C(=O)NC2CCCC2)CCCCC1,4,40*,0,1,0,-10,31*,16
O=C(CSc1ccccc1C(=O)O)NC1CCCCCC1,7,-10,1,-3,1,11,/,/
Cc1nc2ccc([N+](=O)[O-])cc2c(=O)n1Cc1cccc(Br)c1,6,47*,/,1,/,29,32*,35*
Nn1c(SCc2nc3ccccc3[nH]2)nnc1C1CCCCC1,6,22*,0,-12,0,10,13,-3
CN(C)c1ccc(/C=C/c2ccc3c4ccccc4ccc3[n+]2-c2ccccc2)cc1,10,43*,6,/,7,22,79*,78*
COc1ccccc1-c1nnc2sc(COc3ccc(F)cc3)nn12,6,42*,0,-5,-1,9,17,52*
CN(CCOc1ccc(Cl)cc1)C(=O)CN1C(=O)NC2(CCCCC2)C1=O,1,/,/,-3,/,-27,/,/
CCCCNC(=O)C[C@H]1C[C@@]2(C(=O)OC)C(=C[C@H](C(C)(C)C)O[C@@H]2C)N(Cc2ccccc2)C1=O,-2,/,/,/,/,-42,/,/
CC(=O)[C@@]1(O)[C@H](C)CC2C3CC=C4CC(OP(=O)(O)O)CC[C@]4(C)C3CC[C@@]21C (stereo not given in full),1,28*,/,1,/,-6,-7,8
COC(=O)[C@H](Cc1ccccc1)N1CC(N2CCCC2)CS1(=O)=O (stereo not given in full),2,/,/,/,/,-9,/,/
COc1ccc(CN2CCC(CO)(CCOc3ccccc3)CC2)c(OC)c1C,8,28*,2,-2,0,2,37*,24*
C[C@@H]1CN([C@H](C)CO)C(=O)c2cc(NC(=O)Nc3ccccc3)ccc2O[C@@H](C)CCCCO[C@H]1CN(C)S(C)(=O)=O,4,/,/,/,/,-14,/,/
Cc1cc(C)cc(NC(=O)NC(C)C2CCCO2)c1 (stereo not given),3,3,1,3,0,7,/,/
SMILES,TAAR1 agonist,GPR7 antagonist,TRPML3 ag,LANA-H2A inh,zfTRPN1 agonist,TAAR1 antag,GPR7 antag conf,MCHR1 antag
COC(=O)C1=C(C)N(Cc2ccc(C(F)(F)F)cc2)C(=NCc2ccc3c(c2)OCO3)NC1c1ccccc1C(F)(F)F (stereo not given),17,/,/,/,/,-1,/,/
CCCCCCCCC(=O)c1c(OC)oc(C=O)cc1=O,1,/,/,/,/,-9,/,/
O=C(C[n+]1cc[nH]c1)c1ccc(Cl)cc1,0,-10,/,0,/,-5,/,/
COc1ccccc1C1CC(c2ccc(Cl)cc2)Nc2ncnn21 (stereo not given),18,/,2,0,3,4,/,15
C/C(=N/NC(=O)c1cccs1)c1cccc(NC(=O)C2CC2)c1,1,36*,0,-2,0,-2,-5,8
CN(C(=O)CN1C(=O)C2C3CC(C(Br)C3Br)C2C1=O)C1CCCCC1 (stereo not given),35,23*,/,5,/,17,39*,4
O=C(CN1CCN(CC(=O)Nc2ccccc2Cl)CC1)Nc1ccc(F)c(F)c1,3,48*,/,1,/,4,42*,61*
Cc1ccc(S(=O)(=O)N(C)c2c(C)ccc(S(=O)(=O)N3CCN(C)CC3)c2C)cc1,2,-15,8,8,-1,6,/,/
CC(Cl)C(=O)Nc1cc(C(F)(F)F)ccc1N1CCOCC1 (stereo not given),-1,-13,0,0,-1,-13,/,/
Cc1ccc(C(=O)Nc2cccc(NC(=O)CN3CCCCC3)c2)cc1,6,-8,/,11,/,-3,/,/
C=CCn1c(SCc2c(C)noc2C)nc2ccccc2c1=O,5,26*,0,5,-2,13,23,24*
O=C(CSc1nnc(CNc2ccc(Cl)cc2)n1Cc1ccccc1)NCc1ccco1,13,25*,2,0,5,14,26*,37*
COc1ccccc1/C=C/C(=O)NNC(=O)c1cccs1,2,30*,0,0,-1,17,-3,4
O=C(CCN(CCO)Cc1ccccc1)Nc1ccc(Br)cc1,11,24*,2,3,1,6,24*,7
O=C(Nc1ccccc1)Nc1cc(Cl)cc(Cl)c1,6,38*,7,-2,8,20,38*,60*
O=C(c1ccc(Cl)cc1)C(CN1CCCCC1)c1ccccc1 (stereo not given),12,55*,/,-4,/,13,65*,82*
COCCNC(=O)c1cc2ncc(Br)cn2n1,9,-1,0,-1,-1,0,/,/
Cc1nn(-c2ccccc2)c(Cl)c1CN(C(=O)CCl)c1ccc(Cl)cc1,-2,95*,-1,2,-3,60*,99*,100*

# Screening data from PubChem BioAssay.
